A selection: hits, their analogues and other compounds. The true share with any hit is near 5.1%.
NF-kB expr up – raises NF-kB expression in human neuronal cells; NF-kB reporter expression; stronger effect = higher value; fold change at 12.5 µM; 1.6% of 190,000 active; AID 1239; in the data active = fold change above about 3.3
STAT1 act – increases IFN-gamma driven STAT1 reporter signal. NIH 3T3 STAT1-luciferase reporter, luminescence; 100% = IFN-gamma alone, no compound. activation (% of control), % at 5.5 µM. 2.6% of 200,000 active. AID 932;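 active = activation above the screen-wide mean activation plus 3 SD, cut at about 130% in these data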;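 note: raw ratio to IFN-gamma control signal so 100% means no change and 0% no light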
STAT1 inh – inhibitors of IFN-gamma induced STAT1 signaling; NIH 3T3 STAT1-luciferase reporter, luminescence; inhibition, % at 5.5 µM; 0.35% of 200,000 active; AID 920;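 active = inhibition above a set limit, the mean inhibition across all tested compounds plus 3 SD, cut at about 34% in these data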;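 note: 0% = IFN-gamma with DMSO and 100% = IFN-gamma with 300 µM nifuroxazide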
STAT3 act – increases IL-6 driven STAT3 reporter signal; U3A cells, IL-6 STAT3-luciferase reporter, luminescence; 100% = signal with IL-6 EC80 alone; activation (% of control), % at 5.6 µM; 0.91% of 190,000 active; AID 871;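 active = activation above the screen-wide mean of compound activation plus 3 SD, cut at about 130% in these data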;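 note: 0% = background luminescence of wells with medium and substrate only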
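Test system: Human STAT1-deficient U3A cells with stable STAT3-luciferase reporter | Also added: Interleukin-6, 33 ng/mL | Timing: Compound pre-incubation 1 h before IL-6, then 6 h stimulation at 37 °C | Technique: Luciferase reporter luminescence | Read-out: Percent of IL-6-only median luminescence | Benchmarks: IL-6-only wells as 100% reference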
STAT3 inh-1 – inhibitors of IL-6 induced STAT3 signaling | U3A cells, IL-6 STAT3-luciferase reporter, luminescence; host cell line lacks STAT1 | inhibition, % at 5.5 µM | 0.89% of 190,000 active | AID 862;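 active = inhibition above the mean inhibition across all screened compounds plus 3 SD, cut at about 44% in these data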;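 note: 0% = DMSO only wells and 100% = 100 µM nifuroxazide control wells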
APP 5'UTR act – activates APP 5'UTR luciferase reporter; SH-SY5Y APP 5'UTR luciferase reporter, luminescence; zero percent = DMSO vehicle wells; activation, % at 2 µM; 1% of 190,000 active; AID 1276;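 active = activation above a set limit, based on mean plus 3 SD of controls, cut at about 140% in these data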
STAT3 inh-2 – confirmation of STAT3 signaling inhibitors; AID 1265; shares compounds with STAT3 inh-1; U3A cells, IL-6 STAT3 luciferase reporter, luminescence; cell line lacks STAT1; inhibition, % at 5.7 µM; 45% of 1,200 active;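 active = inhibition above the hit cutoff computed for the primary STAT3 screen, cut at about 44% in these data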;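 note: 0% = IL-6 plus DMSO and 100% = IL-6 plus nifuroxazide control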
NFkB inh 2 – inhibits NF-kappaB, counter-screen to STAT3 inhibitors; 36% of 1,200 active; HEK293T NF-kB luciferase reporter, TNF-alpha induced; shares compounds with STAT3 inh-1; inhibition, % at 5.7 µM;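 active = inhibition above the mean of solvent-only control wells plus 3 SD, cutoff set per campaign, cut at about 13% in these data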;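 note: 0% = TNF-alpha with DMSO and 100% = TNF-alpha with MG high control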
STAT1 inh STAT3c – counter-screen for STAT3 inhibitors: STAT1 inhibition; shares compounds with STAT3 inh-1; AID 1317; inhibition, % at 5.7 µM; 27% of 1,200 active; NIH 3T3 STAT1-luciferase reporter, IFN-gamma induced, luminescence;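 active = inhibition above the mean plus 3 SD of solvent-only control wells, limit set per screening run, cut at about 16% in these data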;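 note: 0% = DMSO with IFN-gamma and 100% = nifuroxazide control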
* marks the source's active call; other numbers are inactive results; nt = no result given.

SMILES	NF-kB expr up	STAT1 act	STAT1 inh	STAT3 act	STAT3 inh-1	APP 5'UTR act	STAT3 inh-2	NFkB inh 2	STAT1 inh STAT3c
Fc1ccc(-c2nnc(-c3ccc(Cl)cc3Cl)o2)cc1	3.25	89.7	11.5	45.4	70.4*	140.9*	36.8	5.7	-65.5
CCOC(=O)C1(CCOC)CCN(Cc2ccc(C3CCCCO3)s2)CC1 (stereo unspecified)	nt	97.7	0.7	109.7	-5.8	-20.0	nt	nt	nt
O=c1c(Cl)c(Cl)cnn1Cc1ccccc1Cl	1.35	94.2	6.3	62.8	47.5*	-91.9	55.5*	26.7*	20.0*
CC(=O)Nc1ccccc1C(=O)C(=O)NCCc1ccccc1	1.25	108.9	-11.2	97.4	5.2	23.9	nt	nt	nt
O=C(Nc1ccc(S(=O)(=O)Nc2ncccn2)cc1)c1ccc(S(=O)(=O)N2CCCC2)cc1	1.02	101.6	-3.2	103.5	3.8	9.8	nt	nt	nt
COc1cccc(COc2cc3ccccc3nc2C)c1	1.08	86.3	15.3	38.8	80.4*	17.5	76.2*	20.6*	7.5
Cc1sc2ncnc(NCC3CCCO3)c2c1C (stereo unspecified)	0.74	82.3	19.4	80.7	26.0	7.2	nt	nt	nt
CCN(CC)S(=O)(=O)c1ccc(NC(=O)c2ccc(N(C)S(C)(=O)=O)cc2)cc1	1.05	101.1	4.3	34.8	80.5*	-1.7	71.7*	29.5*	7.0
CCN(CC)S(=O)(=O)c1ccc(C(=O)Nc2ccc(Cc3ccncc3)cc2)cc1	0.71	78.0	22.3	49.0	64.5*	-8.9	61.2*	15.6*	16.5*
CCCn1c(O)c(N=N)c2ccccc21	1.04	100.4	0.1	111.6	-11.0	-16.5	nt	nt	nt
Cc1nn(-c2ccccc2Cl)c(Cl)c1/C=N/Nc1cccc(C(=O)O)c1	9.75*	80.8	21.2	57.4	50.8*	2.7	-7.1	60.9*	45.6*
COc1ccc(C(=O)/C=C/c2cn(CC(O)CN3CCOCC3)c3ccccc23)cc1 (stereo unspecified)	0.73	116.6	-18.6	105.5	-4.3	4.7	nt	nt	nt
CCOC(=O)C1(Cc2cccc(OC)c2)CCCN(Cc2cc(C(C)C)n[nH]2)C1 (stereo unspecified)	0.89	95.9	2.7	107.0	-2.8	-7.0	nt	nt	nt
O=C(N/N=C1\CCCCc2ccccc21)c1ccccn1	1.91	117.2	-20.8	111.7	-10.1	50.9	nt	nt	nt
Cc1ccnc(NC(=O)c2ccc3c(c2)OCO3)c1	4.2*	76.0	24.3	51.2	59.2*	206.1*	22.2	-13.7	-29.0
CC(=O)CSc1nc2cc3c(cc2cc1C#N)OCCO3	5.72*	86.0	13.4	35.7	77.7*	101.2	28.2	0.6	-94.5
O=C(Nc1cccc2nsnc12)c1ccc(-c2ccc(Br)cc2)o1	1.61	101.1	-1.2	129.2	-21.7	14.2	nt	nt	nt
c1ccc(OCCCCn2cnc3ccccc32)cc1	0.95	88.3	12.8	65.8	43.5*	10.4	34.9	-6.7	-2.5
COc1ccc(C2SCC(=O)N2c2nnc(C34CC5CC(CC(C5)C3)C4)s2)cc1 (stereo unspecified)	1.05	105.2	-5.9	99.3	-1.8	10.9	nt	nt	nt
Cc1cc(C(=O)CSc2nnnn2C)c(C)n1C1CC1	1.1	116.3	-18.9	95.2	9.3	31.3	nt	nt	nt
Cc1ccc(N=c2c([N+](=O)[O-])nn(-c3ccc4c(c3)OCCO4)n2O)c(Cl)c1	0.7	70.8	30.4	62.0	48.8*	14.3	-14.8	0.0	-60.7
CN1CCN(c2ncnc3c2cnn3-c2ccc(Cl)cc2)CC1	1.19	96.0	4.4	60.3	52.7*	126.5	5.1	-16.9	-97.0
Cc1ccc(S(=O)(=O)N(C)c2ccc(C(=O)N3CCN(Cc4ccc5c(c4)OCO5)CC3)cc2)cc1	0.62	87.7	13.3	57.7	54.0*	9.3	45.5*	10.1	-0.1
CCOc1ccc(NC(=O)c2cccnc2Cl)c([N+](=O)[O-])c1	1.09	113.1	-14.9	95.6	5.5	-3.0	nt	nt	nt
Cc1ccccc1C(=O)Nc1ccccn1	1.04	103.3	-3.6	98.5	2.0	-9.4	nt	nt	nt
SMILES	NF-kB expr up	STAT1 act	STAT1 inh	STAT3 act	STAT3 inh-1	APP 5'UTR act	STAT3 inh-2	NFkB inh 2	STAT1 inh STAT3c
Cc1nc2ccccc2cc1OCc1ccccc1	1.24	82.9	19.0	48.6	69.4*	5.2	50.2*	8.0	3.3
[O-]/C(=C(\C(=S)Nc1cccc2ccccc12)[n+]1ccccc1)c1ccc(OC(F)F)cc1	1.3	95.2	4.5	129.7	-33.4	9.2	nt	nt	nt
Cc1cc(/C=N/n2cnnc2)c(C)n1-c1ccc(OCc2ccccc2F)cc1	0.46	88.0	13.2	86.4	20.1	11.8	nt	nt	nt
Nc1ccc(C(=O)Nc2nccs2)cc1	2.18	126.7	-30.5	97.1	5.5	25.9	nt	nt	nt
O=c1[nH]c(Nc2nc3ccccc3o2)nc2c1CCCC2	2	89.6	11.4	47.0	69.4*	170.4*	29.1	-1.7	-13.0
COc1ccc(-c2cc(C(=O)NC3=NCCS3)c3ccccc3n2)cc1OC	0.51	114.4	-15.2	114.3	-18.2	-11.4	nt	nt	nt
CC1(C)CC(=O)c2cnc(NC3CC3)nc2C1	1.13	104.1	-5.9	106.5	-6.5	4.0	nt	nt	nt
CCc1nnc(NC(=O)c2ccc(OC)cc2OC)s1	2.21	143.1*	-46.7	57.2	48.8*	110.6	13.3	-27.5	-118.0
CCn1cc([N+](=O)[O-])c(C(=O)Nc2cc(C)on2)n1	1.14	101.9	-2.0	103.3	-0.3	6.8	nt	nt	nt
CCCCCc1ccc(OCCOCCn2c[n+](C)c3ccccc32)c(CCCCC)c1	0.25	70.3	30.7	53.9	56.1*	-28.9	65.9*	15.7*	22.8*
O=C(Nc1ccccn1)c1ccc2c(c1)OCCO2	4.24*	110.3	-12.3	59.9	51.1*	128.5	21.1	-20.9	-50.0
NNC(=O)c1cccc(COc2ccc(Br)cc2)c1	1.85	70.7	32.4	31.3	79.4*	105.1	71.1*	32.6*	31.4*
O=C(Nc1ccc(S(=O)(=O)N2CCCCC2)cc1)c1ccc(CN2CCOCC2)cc1	0.44	85.8	11.6	33.2	82.8*	-20.7	79.8*	28.6*	9.2
CC(C)(O)C#Cc1ccc(C(=O)NC2CCCCC2)s1	1.91	122.6	-24.0	114.8	-18.8	34.5	nt	nt	nt
